Measurements as given in ChEMBL document CHEMBL2010780, “Pyridine Carboxamides: Potent Palm Site Inhibitors of HCV NS5B Polymerase” (ACS Med Chem Lett, 2010).
pEC50, pIC50: −log10 of the molar value. The source made the active and inactive calls. The rule behind the calls is not given here.

What was measured:
Hepatitis C virus [1] = experiment: Antiviral activity against Hepatitis C virus genotype 1b Con1 infected in human HuH7 cells assessed as inhibition of viral RNA replication after 3 by real time PCR analysis; format: functional, organism-based, Hepacivirus hominis, Huh-7; conditions: Hepatitis C virus, Con1, Huh-7; read-out: EC50
Method in brief: (§1)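 Each value is the mean of duplicate experiments run on two separate weighings of compound.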

[2] = Cytotoxicity against human HuH7 cells after 3 days by MTS assay; format: cell-based, Huh-7; method in brief: as §1
[3] = Inhibition of Hepatitis C virus genotype 1b Con1 NS5B Cdelta21 polymerase assessed as incorporation of [33P]-CTP into heteropolymer RNA template after 2 hrs; parameters: species or system Hepacivirus hominis; conditions: Con1, 2 h; method in brief: as §1
[4] = Ratio of CC50 for human HuH7 cells to EC50 for Hepatitis C virus genotype 1b Con1; parameters: species or system Huh-7
[5] = test system: Hepatitis C virus genotype 3; experiment: Inhibition of Hepatitis C virus genotype 3 NS5B Cdelta21 polymerase up to 10 uM
Hepatitis C virus [6] = experiment: Ratio of IC50 for Hepatitis C virus genotype 1b Con1 NS5B Cdelta21 polymerase palm site 1 G554D mutant to IC50 for Hepatitis C virus genotype 1b Con1 NS5B Cdelta21 polymerase; parameters: species or system Hepacivirus hominis
Hepatitis C virus [7] = experiment: Ratio of IC50 for Hepatitis C virus genotype 1b Con1 NS5B Cdelta21 polymerase palm site 2 C316Y mutant to IC50 for Hepatitis C virus genotype 1b Con1 NS5B Cdelta21 polymerase; parameters: species or system Hepacivirus hominis
Hepacivirus hominis [8] = experiment: Ratio of IC50 for Hepatitis C virus subtype 1a H77 NS5B Cdelta21 polymerase to IC50 for Hepatitis C virus genotype 1b Con1 NS5B Cdelta21 polymerase
[9] = test system: Hepatitis C virus genotype 4; experiment: Inhibition of Hepatitis C virus genotype 4 NS5B Cdelta21 polymerase up to 10 uM
Hepatitis C virus [10] = experiment: Ratio of IC50 for Hepatitis C virus genotype 1b Con1 NS5B Cdelta21 polymerase palm site 1 M414T mutant to IC50 for Hepatitis C virus genotype 1b Con1 NS5B Cdelta21 polymerase; parameters: species or system Hepacivirus hominis
Hepatitis C virus [11] = experiment: Ratio of IC50 for Hepatitis C virus genotype 1b Con1 NS5B Cdelta21 polymerase thumb site 1 P495L mutant to IC50 for Hepatitis C virus genotype 1b Con1 NS5B Cdelta21 polymerase; parameters: species or system Hepacivirus hominis
Hepatitis C virus [12] = experiment: Ratio of IC50 for Hepatitis C virus genotype 1b Con1 NS5B Cdelta21 polymerase thumb site 2 M423T mutant to IC50 for Hepatitis C virus genotype 1b Con1 NS5B Cdelta21 polymerase; parameters: species or system Hepacivirus hominis
[13] = test system: Hepatitis C virus genotype 2; experiment: Inhibition of Hepatitis C virus genotype 2 NS5B Cdelta21 polymerase up to 10 uM
Hepacivirus hominis [14] = experiment: Ratio of IC50 for Hepatitis C virus subtype 1b BK NS5B Cdelta21 polymerase to IC50 for Hepatitis C virus genotype 1b Con1 NS5B Cdelta21 polymerase
Hepatitis C virus [15] = experiment: Ratio of IC50 for Hepatitis C virus genotype 1b Con1 NS5B Cdelta21 polymerase palm site 2 C316N mutant to IC50 for Hepatitis C virus genotype 1b Con1 NS5B Cdelta21 polymerase; parameters: species or system Hepacivirus hominis
Hepatitis C virus [16] = experiment: Inhibition of Hepatitis C virus genotype 1b Con1 NS5B Cdelta21 polymerase-mediated RNA synthesis at elongation phase after 22 hrs by single round elongation assay; conditions: Hepacivirus hominis
Method in brief: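 Single-cycle assay measuring elongation from NS5B enzyme–primer–template complexes that were preformed before elongation.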

Hepatitis C virus [17] = experiment: Inhibition of Hepatitis C virus genotype 1b Con1 NS5B Cdelta21 polymerase-mediated RNA synthesis at initiation phase after 15 mins by primer extension assay; conditions: Hepacivirus hominis

Structure (SMILES)	pEC50 (Hepatitis C virus [1])	CC50 at 72 h [2]	pIC50 [3]	Ratio CC50/EC50 [4]	inhibition [5]	Ratio IC50 (Hepatitis C virus [6])	Ratio IC50 (Hepatitis C virus [7])	Ratio IC50 (Hepacivirus hominis [8])	inhibition [9]	Ratio IC50 (Hepatitis C virus [10])	Ratio IC50 (Hepatitis C virus [11])	Ratio IC50 (Hepatitis C virus [12])	inhibition [13]	Ratio IC50 (Hepacivirus hominis [14])	Ratio IC50 (Hepatitis C virus [15])	inhibition (Hepatitis C virus [16])	inhibition (Hepatitis C virus [17])
Cc1ncccc1C(=O)Nc1ccc(C(C)C)cc1N1CCN(c2cnccn2)CC1	5.55	22 µM	6.28	10	–	–	–	–	–	–	–	–	–	–	–	–	–
Cc1ncccc1C(=O)Nc1ccc(C(C)C)cc1N1CCN(c2ncnc3[nH]ccc23)CC1	5.52	> 10 µM	7.49	–	inactive	8	>300	270	inactive	27	1	1	inactive	27	4	–	–
Cc1ncccc1C(=O)Nc1ccc(C(C)C)cc1N1CCN(c2ncnc3ccsc23)CC1	6.15	15 µM	7.85	>20	inactive	4	>300	140	inactive	21	1	1	inactive	14	3	inactive	Active
